Test results from the M2OR odorant receptor database.
Residue numbers refer to the chain shown, from its start.

Test system: T1, O13F1 F18S T254M
T1 sequence (whole entry): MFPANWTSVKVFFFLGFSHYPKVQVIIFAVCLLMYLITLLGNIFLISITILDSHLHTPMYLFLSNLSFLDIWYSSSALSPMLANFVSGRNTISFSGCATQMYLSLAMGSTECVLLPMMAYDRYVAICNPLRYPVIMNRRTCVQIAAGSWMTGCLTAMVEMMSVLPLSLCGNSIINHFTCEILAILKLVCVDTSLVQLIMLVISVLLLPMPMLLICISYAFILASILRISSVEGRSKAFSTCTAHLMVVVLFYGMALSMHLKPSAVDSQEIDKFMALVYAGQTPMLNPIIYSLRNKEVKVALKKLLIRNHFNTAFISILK
Details: stereoisomer not certain
Procedure, shortened: (§1)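 Whether a receptor–molecule pair is responsive (active) rests on the original authors' judgment that its measured signal was statistically different from baseline. Pairs without that judgment are non-responsive (inactive). Sources used varied assay methods, commonly transient luciferase assays in mammalian cell lines.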

SMILES	odorant receptor agonist call;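 further: active if original authors judged signal statistically different from baseline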
CCCC(S)CCOC(C)=O (stereo not given)	inactive
Cc1cnc(C)c(C)n1	inactive
CC1=C(O)C(=O)OC1C (stereo not given)	inactive
CCC1OC(=O)C(O)=C1C (stereo not given)	inactive
CC1=NC(C)C(C)S1 (stereo not given)	inactive
CCC1OC(C)=C(O)C1=O (stereo not given)	inactive
CC1=C(O)C(=O)C(C)O1 (stereo not given)	inactive

Test system: T2, O13F1 F18S
T2 sequence (whole entry): T1 sequence (whole entry) with M254T
Details: stereoisomer not certain
Procedure, shortened: as §1

SMILES	odorant receptor agonist call;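 further: active if original authors judged signal statistically different from baseline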
CCCC(S)CCOC(C)=O (stereo not given)	inactive
Cc1cnc(C)c(C)n1	inactive
CC1=C(O)C(=O)OC1C (stereo not given)	inactive
CCC1OC(=O)C(O)=C1C (stereo not given)	inactive
CC1=NC(C)C(C)S1 (stereo not given)	inactive
CCC1OC(C)=C(O)C1=O (stereo not given)	inactive
CCCCCCC=CCCC=O	inactive
CC1=C(O)C(=O)C(C)O1 (stereo not given)	inactive

Test system: T3, O13G1 K46I M146L
T3 sequence (whole entry): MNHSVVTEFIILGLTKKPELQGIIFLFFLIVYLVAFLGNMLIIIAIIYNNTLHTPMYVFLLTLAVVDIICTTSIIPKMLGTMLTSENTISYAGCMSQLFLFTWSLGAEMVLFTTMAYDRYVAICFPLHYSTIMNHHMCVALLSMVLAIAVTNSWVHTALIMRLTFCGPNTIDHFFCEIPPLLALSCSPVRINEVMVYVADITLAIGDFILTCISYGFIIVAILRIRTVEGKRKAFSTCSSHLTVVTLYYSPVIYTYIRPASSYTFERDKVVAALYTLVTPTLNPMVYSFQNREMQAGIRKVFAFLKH
Details: stereoisomer not certain
Procedure, shortened: as §1

SMILES	odorant receptor agonist call;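 further: active if original authors judged signal statistically different from baseline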
CCCC(S)CCOC(C)=O (stereo not given)	inactive
Cc1cnc(C)c(C)n1	inactive
CC1=C(O)C(=O)OC1C (stereo not given)	inactive
CCC1OC(=O)C(O)=C1C (stereo not given)	inactive
CC1=NC(C)C(C)S1 (stereo not given)	inactive
CCC1OC(C)=C(O)C1=O (stereo not given)	inactive
CCCCCCC=CCCC=O	inactive
CC1=C(O)C(=O)C(C)O1 (stereo not given)	inactive

Test system: T4, O13G1
T4 sequence (whole entry): T3 sequence (whole entry) with I46K, I132V, L146M
Details: stereoisomer not certain
Procedure, shortened: as §1

SMILES	odorant receptor agonist call;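 further: active if original authors judged signal statistically different from baseline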
CCCC(S)CCOC(C)=O (stereo not given)	inactive
Cc1cnc(C)c(C)n1	inactive
CC1=C(O)C(=O)OC1C (stereo not given)	inactive
CCC1OC(=O)C(O)=C1C (stereo not given)	inactive
CC1=NC(C)C(C)S1 (stereo not given)	inactive
CCC1OC(C)=C(O)C1=O (stereo not given)	inactive
CCCCCCC=CCCC=O	inactive
CC1=C(O)C(=O)C(C)O1 (stereo not given)	inactive

Test system: T5, O13H1 Y266S
T5 sequence (whole entry): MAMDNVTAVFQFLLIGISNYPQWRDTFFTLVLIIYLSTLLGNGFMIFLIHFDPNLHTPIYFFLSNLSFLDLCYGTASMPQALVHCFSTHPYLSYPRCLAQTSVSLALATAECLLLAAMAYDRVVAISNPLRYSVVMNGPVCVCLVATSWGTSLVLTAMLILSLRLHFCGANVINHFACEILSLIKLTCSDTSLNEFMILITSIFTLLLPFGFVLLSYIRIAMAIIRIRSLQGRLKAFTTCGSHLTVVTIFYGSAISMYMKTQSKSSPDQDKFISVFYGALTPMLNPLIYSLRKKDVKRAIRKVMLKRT
Details: stereoisomer not certain
Procedure, shortened: as §1

SMILES	odorant receptor agonist call;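 further: active if original authors judged signal statistically different from baseline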
CCCC(S)CCOC(C)=O (stereo not given)	inactive
Cc1cnc(C)c(C)n1	inactive
CC1=C(O)C(=O)OC1C (stereo not given)	inactive
CCC1OC(=O)C(O)=C1C (stereo not given)	inactive
CC1=NC(C)C(C)S1 (stereo not given)	inactive
CCC1OC(C)=C(O)C1=O (stereo not given)	inactive
CCCCCCC=CCCC=O	inactive
CC1=C(O)C(=O)C(C)O1 (stereo not given)	inactive

Test system: T6, O13J1
T6 sequence (whole entry): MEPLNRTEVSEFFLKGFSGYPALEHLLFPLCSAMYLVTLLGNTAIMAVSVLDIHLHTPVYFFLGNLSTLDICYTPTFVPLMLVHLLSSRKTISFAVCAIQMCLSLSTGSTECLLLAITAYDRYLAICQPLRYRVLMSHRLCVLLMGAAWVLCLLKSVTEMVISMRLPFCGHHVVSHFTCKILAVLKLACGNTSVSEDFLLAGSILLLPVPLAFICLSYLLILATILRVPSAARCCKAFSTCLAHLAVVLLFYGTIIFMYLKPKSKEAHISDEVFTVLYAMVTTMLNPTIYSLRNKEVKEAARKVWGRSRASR
Details: stereoisomer not certain
Procedure, shortened: as §1

SMILES	odorant receptor agonist call;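 further: active if original authors judged signal statistically different from baseline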
CCCC(S)CCOC(C)=O (stereo not given)	inactive
Cc1cnc(C)c(C)n1	inactive
CC1=C(O)C(=O)OC1C (stereo not given)	inactive
CCC1OC(=O)C(O)=C1C (stereo not given)	inactive
CC1=NC(C)C(C)S1 (stereo not given)	inactive
CCC1OC(C)=C(O)C1=O (stereo not given)	inactive
CCCCCCC=CCCC=O	inactive
CC1=C(O)C(=O)C(C)O1 (stereo not given)	inactive

Test system: T7, O1440
T7 sequence (whole entry): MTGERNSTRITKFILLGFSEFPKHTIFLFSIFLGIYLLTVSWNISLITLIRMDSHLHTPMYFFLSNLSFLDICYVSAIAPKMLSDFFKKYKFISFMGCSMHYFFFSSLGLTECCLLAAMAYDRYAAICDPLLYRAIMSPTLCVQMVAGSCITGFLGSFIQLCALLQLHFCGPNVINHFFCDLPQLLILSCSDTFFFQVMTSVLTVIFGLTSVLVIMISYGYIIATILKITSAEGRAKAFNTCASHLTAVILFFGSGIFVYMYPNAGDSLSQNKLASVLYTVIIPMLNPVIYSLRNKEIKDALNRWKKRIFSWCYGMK
Details: stereoisomer not certain
Procedure, shortened: as §1

SMILES	odorant receptor agonist call
O=C1CCCC=CCCCCCCCCCC1	active
O=C1CCCCCC=CCCCCCCCCO1	active
CC1CCCCCCCCCCCC(=O)C1 (stereo not given)	active
CCC(=O)OCC(C)(C)OC(C)C1CCCC(C)(C)C1 (stereo not given)	inactive
O=C1CCCCCCCCC1	inactive
O=C1C=CCCCCCCCCCCCCO1	active
CC1CC=CCCCCCCCCCC(=O)C1 (stereo not given)	active
O=C1CCCCCCC=CCCCCCCC1	active
CCCCCCCCCCCCCC(C)=O	inactive
CC1CCCCCCCCCCCCC(=O)C1 (stereo not given)	active
O=C1CCCCCCCCCC1	inactive
CCCCCCCC(=O)CCCCCCC	inactive
CC1C(C)(C)C2=C(C(=O)CCC2)C1(C)C (stereo not given)	inactive
C1CCCCCCCCCCCCCC1	inactive
O=C1CCCCCCCCCCCCCC1	active
CC1CC=CCCCCCCCCC(=O)C1 (stereo not given)	active
OC1CCCCCCCCCCCCCC1	active
CC(=O)c1c(C)c([N+](=O)[O-])c(C(C)(C)C)c([N+](=O)[O-])c1C	active
